In ChEMBL document CHEMBL1938313, “Influence of the skeleton on the cytotoxicity of flavonoids” (Bioorg Med Chem, 2012):
Values belong to the compound of their own block, whether it stands above or below them.

Assays:
KB [1] = test: Cytotoxicity against human KB cells assessed as growth inhibition at 10 '-6 M after 72 hrs by MTS assay; type: functional; conditions: read-out: GI
Procedure, shortened: (§1)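 Cells seeded at 600 per well, dosed 24 h later from DMSO stocks over 0.5 nM–10 µM (DMSO 1% final in controls). KB was grown in D-MEM with 10% fetal calf serum; HL60 in complete RPMI. After 72 h, MTS was added for 3 h at 37 °C and A490 read. Inhibition % = (1 − OD treated/OD control) × 100, in triplicate; IC50 runs were in duplicate.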

HL-60 [2] = test: Induction of apoptosis in human HL60 cells assessed as viable cells at 100 nM after 24 hrs using annexin-V-PE/7-AAD staining by flow cytometry analysis (reference value: 90.8 %); type: functional; conditions: HL-60, 24 h, read-out: Activity
HL-60 [3] = test: Induction of apoptosis in human HL60 cells assessed as early apoptotic cells at 100 nM after 24 hrs using annexin-V-PE/7-AAD staining by flow cytometry analysis (reference value: 7.5 %); type: functional
HL-60 [4] = test: Induction of apoptosis in human HL60 cells assessed as late apoptotic cells at 100 nM after 24 hrs using annexin-V-PE/7-AAD staining by flow cytometry analysis (reference value: 0.8 %); type: functional
HL-60 [5] = test: Induction of apoptosis in human HL60 cells assessed as viable cells at 100 nM after 48 hrs using annexin-V-PE/7-AAD staining by flow cytometry analysis (reference value: 83.9 %); type: functional; conditions: HL-60, 48 h, read-out: Activity
HL-60 [6] = test: Induction of apoptosis in human HL60 cells assessed as early apoptotic cells at 100 nM after 48 hrs using annexin-V-PE/7-AAD staining by flow cytometry analysis (reference value: 14.7 %); type: functional
HL-60 [7] = test: Induction of apoptosis in human HL60 cells assessed as late apoptotic cells at 100 nM after 48 hrs using annexin-V-PE/7-AAD staining by flow cytometry analysis (reference value: 0.6 %); type: functional
KB [8] = test: Cytotoxicity against human KB cells after 72 hrs by MTS assay; type: functional, cell-based; procedure, shortened: as §1
HL-60 [9] = test: Cytotoxicity against human HL60 cells after 72 hrs by MTS assay; type: functional, cell-based; conditions: HL-60, 72 h; procedure, shortened: as §1
Ovis aries [10] = organism: Ovis aries; test: Inhibition of sheep brain tubulin polymerization at 2 x 10 '-5 M after 10 mins by turbidimetry
Procedure, shortened: (§2)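 Microtubule protein was purified from sheep brain by two assembly/disassembly cycles (37 °C/0 °C) in 100 mM MES pH 6.6, 1 mM EGTA, 0.5 mM MgCl2. Compound in DMSO (1 µL) was added to 150 µL microtubule solution, incubated 10 min at 37 °C then 5 min at 0 °C, and turbidity read at 350 nm. Single tests were at ~2 × 10^-5 M; IC50 was also expressed relative to deoxypodophyllotoxin IC50.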

HL-60 [11] = test: Cell cycle arrest in human HL60 cells assessed as accumulation at Sub G1 phase at 100 nM after 24 hrs by propidium iodide based flow cytometry analysis (reference value: 2.3 %); type: functional
HL-60 [12] = test: Cell cycle arrest in human HL60 cells assessed as accumulation at G0/G1 phase at 100 nM after 24 hrs by propidium iodide based flow cytometry analysis (reference value: 50.6 %); type: functional
HL-60 [13] = test: Cell cycle arrest in human HL60 cells assessed as accumulation at S phase at 100 nM after 24 hrs by propidium iodide based flow cytometry analysis (reference value: 22.3 %); type: functional
HL-60 [14] = test: Cell cycle arrest in human HL60 cells assessed as accumulation at G2/M phase at 100 nM after 24 hrs by propidium iodide based flow cytometry analysis (reference value: 24.8 %); type: functional
HL-60 [15] = test: Cell cycle arrest in human HL60 cells assessed as accumulation at Sub G1 phase at 100 nM after 48 hrs by propidium iodide based flow cytometry analysis (reference value: 4 %); type: functional
HL-60 [16] = test: Cell cycle arrest in human HL60 cells assessed as accumulation at G0/G1 phase at 100 nM after 48 hrs by propidium iodide based flow cytometry analysis (reference value: 51.2 %); type: functional
HL-60 [17] = test: Cell cycle arrest in human HL60 cells assessed as accumulation at S phase at 100 nM after 48 hrs by propidium iodide based flow cytometry analysis (reference value: 20.9 %); type: functional
HL-60 [18] = test: Cell cycle arrest in human HL60 cells assessed as accumulation at G2/M phase at 100 nM after 48 hrs by propidium iodide based flow cytometry analysis (reference value: 23.9 %); type: functional
[19] = Inhibition of sheep brain tubulin polymerization after 10 mins by turbidimetry analysis; design: species or system Ovis aries; procedure, shortened: as §2
Ovis aries [20] = organism: Ovis aries; test: Ratio of compound IC50 to DPPT IC50 for sheep brain tubulin; procedure, shortened: as §2
HL-60 [21] = test: Cytotoxicity against human HL60 cells assessed as growth inhibition after 72 hrs by MTS assay; conditions: HL-60, 72 h
HL-60 [22] = test: Cell cycle arrest in human HL60 cells assessed as accumulation at Sub G1 phase at 20 nM after 24 hrs by propidium iodide based flow cytometry analysis (reference value: 2.3 %); type: functional
HL-60 [23] = test: Cell cycle arrest in human HL60 cells assessed as accumulation at G0/G1 phase at 20 nM after 24 hrs by propidium iodide based flow cytometry analysis (reference value: 50.6 %); type: functional
HL-60 [24] = test: Cell cycle arrest in human HL60 cells assessed as accumulation at S phase at 20 nM after 24 hrs by propidium iodide based flow cytometry analysis (reference value: 22.3 %); type: functional
HL-60 [25] = test: Cell cycle arrest in human HL60 cells assessed as accumulation at G2/M phase at 20 nM after 24 hrs by propidium iodide based flow cytometry analysis (reference value: 24.8 %); type: functional
HL-60 [26] = test: Cell cycle arrest in human HL60 cells assessed as accumulation at Sub G1 phase at 20 nM after 48 hrs by propidium iodide based flow cytometry analysis (reference value: 4 %); type: functional
HL-60 [27] = test: Cell cycle arrest in human HL60 cells assessed as accumulation at G0/G1 phase at 20 nM after 48 hrs by propidium iodide based flow cytometry analysis (reference value: 51.2 %); type: functional
HL-60 [28] = test: Cell cycle arrest in human HL60 cells assessed as accumulation at S phase at 20 nM after 48 hrs by propidium iodide based flow cytometry analysis (reference value: 20.9 %); type: functional
HL-60 [29] = test: Cell cycle arrest in human HL60 cells assessed as accumulation at G2/M phase at 20 nM after 48 hrs by propidium iodide based flow cytometry analysis (reference value: 23.9 %); type: functional

Structure (SMILES): COc1ccc(-c2coc3c(OC)c(OC)c(OC)c(O)c3c2=O)cc1[N+](=O)[O-]
inhibition of growth at 1 µM (KB [1]): 18%

Structure (SMILES): COc1cccc2c1C(=O)c1c(O)c3c(c(O)c1C2=O)C[C@@](O)(C(=O)CO)C[C@@H]3O[C@H]1C[C@H](N)[C@H](O)[C@H](C)O1 [DOXORUBICIN]
viability at 0.1 µM (HL-60 [2]): 81%
Activity (HL-60 [3]): 17.8%
Activity (HL-60 [4]): 0.9%
viability at 0.1 µM (HL-60 [5]): 29.8%
Activity (HL-60 [6]): 68%
Activity (HL-60 [7]): 1.9%

inhibition (Ovis aries [10]): 21%
Structure (SMILES): COc1ccc(/C=C2\Oc3c(cc(OC)c(OC)c3OC)C2=O)cc1O
inhibition of growth at 1 µM (KB [1]): 100%
IC50 (KB [8]): 0.11 µM
IC50 (HL-60 [9]): 0.12 µM
viability at 0.1 µM (HL-60 [2]): 81.1%
Activity (HL-60 [3]): 16.8%
Activity (HL-60 [4]): 1.1%
viability at 0.1 µM (HL-60 [5]): 73.3%
Activity (HL-60 [6]): 24.9%
Activity (HL-60 [7]): 1.1%
Activity (HL-60 [11]): 14.4%
Activity (HL-60 [12]): 40.3%
Activity (HL-60 [13]): 20.6%
Activity (HL-60 [14]): 24.7%
Activity (HL-60 [15]): 21.1%
Activity (HL-60 [16]): 35.1%
Activity (HL-60 [17]): 25.6%
Activity (HL-60 [18]): 18.2%

IC50 [19]: 8.6 µM
Ratio IC50 (Ovis aries [20]): 4
Structure (SMILES): COc1ccc(/C=C2\Oc3c(cc(OC)c(OC)c3OC)C2=O)c(O)c1O
viability at 0.1 µM (HL-60 [2]): 84.1%
Activity (HL-60 [3]): 12.9%
Activity (HL-60 [4]): 1.9%
viability at 0.1 µM (HL-60 [5]): 77.1%
Activity (HL-60 [6]): 21.1%
Activity (HL-60 [7]): 0.8%
Activity (HL-60 [11]): 14%
Activity (HL-60 [12]): 9.8%
Activity (HL-60 [13]): 23.7%
Activity (HL-60 [14]): 52.5%
Activity (HL-60 [15]): 23.2%
Activity (HL-60 [16]): 31.4%
Activity (HL-60 [17]): 28.2%
Activity (HL-60 [18]): 17.2%
IC50 (HL-60 [21]): 100 µM

Structure (SMILES): COc1ccc(-c2cc(=O)c3c(OC)c(OC)c(OC)c(OC)c3o2)cc1N
inhibition of growth at 1 µM (KB [1]): 6%

Structure (SMILES): COc1ccc(-c2oc3c(OC)c(OC)c(OC)cc3c(=O)c2OC)cc1N
inhibition of growth at 1 µM (KB [1]): 84%

Structure (SMILES): COc1ccc(-c2cc(=O)c3c(O)c(OC)c(OC)c(OC)c3o2)cc1N
inhibition of growth at 1 µM (KB [1]): 96%

Structure (SMILES): COc1ccc(/C=C2\Oc3c(OC)c(OC)c(OC)c(O)c3C2=O)cc1[N+](=O)[O-]
inhibition of growth at 1 µM (KB [1]): 0%

Structure (SMILES): COc1ccc(-c2coc3c(OC)c(OC)c(OC)c(O)c3c2=O)cc1N
inhibition of growth at 1 µM (KB [1]): 0%

inhibition (Ovis aries [10]): 33%
Structure (SMILES): COc1ccc(/C=C2\Oc3c(cc(OC)c(OC)c3OC)C2=O)cc1N
inhibition of growth at 1 µM (KB [1]): 98%
IC50 (KB [8]): 0.4 µM
IC50 (HL-60 [9]): 0.18 µM
viability at 0.1 µM (HL-60 [2]): 85.4%
Activity (HL-60 [3]): 12.1%
Activity (HL-60 [4]): 1.5%
viability at 0.1 µM (HL-60 [5]): 81.7%
Activity (HL-60 [6]): 16.4%
Activity (HL-60 [7]): 1.1%
Activity (HL-60 [11]): 13.9%
Activity (HL-60 [12]): 39%
Activity (HL-60 [13]): 18.7%
Activity (HL-60 [14]): 28.4%
Activity (HL-60 [15]): 14%
Activity (HL-60 [16]): 42.6%
Activity (HL-60 [17]): 22.5%
Activity (HL-60 [18]): 20.8%

Structure (SMILES): COc1ccc(/C=C2\Oc3c(OC)c(O)c(OC)c(OC)c3C2=O)cc1N
inhibition of growth at 1 µM (KB [1]): 0%

IC50 [19]: 9 µM
Ratio IC50 (Ovis aries [20]): 4
Structure (SMILES): COc1ccc(-c2oc3c(OC)c(OC)c(OC)c(O)c3c(=O)c2OC)cc1N
inhibition of growth at 1 µM (KB [1]): 99%
IC50 (HL-60 [9]): 0.055 µM
viability at 0.1 µM (HL-60 [2]): 74.2%
Activity (HL-60 [3]): 22.8%
Activity (HL-60 [4]): 2.1%
viability at 0.1 µM (HL-60 [5]): 56.3%
Activity (HL-60 [6]): 41%
Activity (HL-60 [7]): 1.9%
Activity (HL-60 [11]): 8.9%
Activity (HL-60 [12]): 40.3%
Activity (HL-60 [13]): 17.5%
Activity (HL-60 [14]): 33.3%
Activity (HL-60 [15]): 19.1%
Activity (HL-60 [16]): 33.1%
Activity (HL-60 [17]): 26.5%
Activity (HL-60 [18]): 21.3%

Structure (SMILES): COc1ccc(/C=C2\Oc3c(OC)c(OC)c(OC)c(O)c3C2=O)cc1N
inhibition of growth at 1 µM (KB [1]): 0%

Structure (SMILES): COc1ccc(/C=C/C(=O)c2c(O)c(OC)c(OC)c(OC)c2OC)cc1N
inhibition of growth at 1 µM (KB [1]): 11%

Structure (SMILES): COc1cc([C@@H]2c3cc4c(cc3C[C@H]3COC(=O)[C@@H]32)OCO4)cc(OC)c1OC [DESOXYPODOPHYLLOTOXIN]
Activity (HL-60 [22]): 7.7%
Activity (HL-60 [23]): 25.2%
Activity (HL-60 [24]): 9.5%
Activity (HL-60 [25]): 57.6%
Activity (HL-60 [26]): 34.1%
Activity (HL-60 [27]): 23.5%
Activity (HL-60 [28]): 37.7%
Activity (HL-60 [29]): 29.8%

Structure (SMILES): COc1ccc(-c2oc3c(OC)c(OC)c(OC)c(OC)c3c(=O)c2OC)cc1N
inhibition of growth at 1 µM (KB [1]): 17%

Structure (SMILES): COc1cc(OC)c(/C=C2\Oc3c(OC)c(OC)c(OC)c(O)c3C2=O)cc1N
inhibition of growth at 1 µM (KB [1]): 0%

inhibition (Ovis aries [10]): 12%
Structure (SMILES): COc1ccc(/C=C2\Oc3c(cc(OC)c(OC)c3OC)C2=O)cc1[N+](=O)[O-]
inhibition of growth at 1 µM (KB [1]): 0%

inhibition (Ovis aries [10]): 12%
Structure (SMILES): COc1cc(OC)c(/C=C2\Oc3c(cc(OC)c(OC)c3OC)C2=O)cc1N
inhibition of growth at 1 µM (KB [1]): 0%

Structure (SMILES): COc1ccc(/C=C2\Oc3c(OC)c(OC)c(OC)c(OC)c3C2=O)cc1N
inhibition of growth at 1 µM (KB [1]): 0%

Structure (SMILES): COc1ccc(C2COc3c(OC)c(OC)c(OC)c(O)c3C2=O)cc1N (configuration not stated)
inhibition of growth at 1 µM (KB [1]): 4%
